Reference: ChEMBL document CHEMBL1125103, “Structure-activity relationships for metal-labeled blood flow tracers: comparison of keto aldehyde bis(thiosemicarbazonato)copper(II) derivatives” (J Med Chem, 1990)

Assays:
[1] = Partition coefficient (logP); type: physicochemical; conditions: octanol/water
Outline: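 1-Octanol (1 mL) and isotonic Tris buffer pH 7.0 (1 mL) vortexed with 1–5 μL of the 67Cu-labeled aqueous complex, then centrifuged at >1200g for 5 min. Both phases were gamma counted in a window on the 185 keV peak. P = counts per g octanol / counts per g water. The octanol phase was re-extracted; the value is from the second and third extractions, mean of six measurements.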

Rattus norvegicus [2] = organism: Rattus norvegicus; test: Myocardial levels of tracer copper in rats 1 min after injection into the femoral vein; type: functional, organism-based; conditions: Myocardium
Outline: (§1)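 Copper-67 bis(thiosemicarbazone) complex, 0.2 mL (1–3 μCi) in 5–10% ethanol, injected with a 27-gauge needle into the exposed femoral vein of ether-anesthetized Sprague-Dawley rats (generally 175–225 g). Dose was set by weighing the syringe. Rats were killed by decapitation; organs were excised, blotted and weighed, and counted for 67Cu by gamma counting against a diluted standard dose. Values are percent injected dose per organ, with blood volume taken as 7% of body mass. Generally four rats per time point; mean ± SD.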

Rattus norvegicus [3] = organism: Rattus norvegicus; test: Brain levels of tracer copper in rats 1 min after injection into the femoral vein; type: functional, organism-based; outline: as §1
Rattus norvegicus [4] = organism: Rattus norvegicus; test: Kidney levels of tracer copper in rats 1 min after injection into the femoral vein; type: functional, organism-based; outline: as §1
Rattus norvegicus [5] = organism: Rattus norvegicus; test: Brain levels of tracer copper in rats 5 min after injection into the femoral vein; type: functional, organism-based; outline: as §1
Rattus norvegicus [6] = organism: Rattus norvegicus; test: Pulmonary levels of tracer copper in rats 1 min after injection into the femoral vein; type: functional, organism-based; outline: as §1
Rattus norvegicus [7] = organism: Rattus norvegicus; test: Liver levels of tracer copper in rats 5 min after injection into the femoral vein; type: functional, organism-based; outline: as §1
Rattus norvegicus [8] = organism: Rattus norvegicus; test: (§2) Blood levels of tracer copper in rats 5 min after injection into the femoral vein; type: functional, organism-based; outline: as §1
Rattus norvegicus [9] = organism: Rattus norvegicus; test: Pulmonary levels of tracer copper in rats 5 min after injection into the femoral vein; type: functional, organism-based; outline: as §1
Rattus norvegicus [10] = organism: Rattus norvegicus; test: Kidney levels of tracer copper in rats 5 min after injection into the femoral vein; type: functional, organism-based; outline: as §1
Rattus norvegicus [11] = organism: Rattus norvegicus; test: Kidney levels of tracer copper in rats 2 hr after injection into the femoral vein; type: functional, organism-based; outline: as §1
Rattus norvegicus [12] = organism: Rattus norvegicus; test: Myocardial levels of tracer copper in rats 2 hr after injection into the femoral vein; type: functional, organism-based; conditions: Myocardium; outline: as §1
Rattus norvegicus [13] = organism: Rattus norvegicus; test: Blood levels of tracer copper in rats 1 min after injection into the femoral vein; type: functional, organism-based; outline: as §1
Rattus norvegicus [14] = organism: Rattus norvegicus; test: Brain levels of tracer copper in rats 2 hr after injection into the femoral vein; type: functional, organism-based; outline: as §1
Rattus norvegicus [15] = organism: Rattus norvegicus; test: Liver levels of tracer copper in rats 1 min after injection into the femoral vein; type: functional, organism-based; outline: as §1
Rattus norvegicus [16] = organism: Rattus norvegicus; test: Pulmonary levels of tracer copper in rats 2 hr after injection into the femoral vein; type: functional, organism-based; outline: as §1
Rattus norvegicus [17] = organism: Rattus norvegicus; test: as §2; type: functional, organism-based; outline: as §1; remark: listed apart in the source
Rattus norvegicus [18] = organism: Rattus norvegicus; test: Myocardial levels of tracer copper in rats 5 min after injection into the femoral vein; type: functional, organism-based; conditions: Myocardium; outline: as §1
Rattus norvegicus [19] = organism: Rattus norvegicus; test: Blood levels of tracer copper in rats 2 hr after injection into the femoral vein; type: functional, organism-based; outline: as §1
Rattus norvegicus [20] = organism: Rattus norvegicus; test: Liver levels of tracer copper in rats 2 hr after injection into the femoral vein; type: functional, organism-based; outline: as §1

| Substance | logP [1] | Injected dose (Rattus norvegicus [2]) [%] | Injected dose (Rattus norvegicus [3]) [%] | Injected dose (Rattus norvegicus [4]) [%] | Injected dose (Rattus norvegicus [5]) [%] | Injected dose (Rattus norvegicus [6]) [%] | Injected dose (Rattus norvegicus [7]) [%] | Injected dose (Rattus norvegicus [8]) [%] | Injected dose (Rattus norvegicus [9]) [%] | Injected dose (Rattus norvegicus [10]) [%] | Injected dose (Rattus norvegicus [11]) [%] | Injected dose (Rattus norvegicus [12]) [%] | Injected dose (Rattus norvegicus [13]) [%] | Injected dose (Rattus norvegicus [14]) [%] | Injected dose (Rattus norvegicus [15]) [%] | Injected dose (Rattus norvegicus [16]) [%] | Injected dose (Rattus norvegicus [17]) [%] | Injected dose (Rattus norvegicus [18]) [%] | Injected dose (Rattus norvegicus [19]) [%] | Injected dose (Rattus norvegicus [20]) [%] |
| --- | --- | --- | --- | --- | --- | --- | --- | --- | --- | --- | --- | --- | --- | --- | --- | --- | --- | --- | --- | --- |
| Propyl glyoxal bis(thiosemicarbazone)(67Cu-n-PrTS) [listing 1 of 2 here] | 1.78 |  |  |  |  |  |  |  |  |  |  |  |  |  |  |  |  |  |  |  |
| Propyl glyoxal bis(thiosemicarbazone)(67Cu-n-PrTS) [listing 2 of 2 here] |  | 3.9 | 1.45 | 2.8 | 1.27 | 13.1 | 13.7 | 8.9 | 9.6 | 2.8 | 3.6 | 3.5 | 15.2 | 1.79 | 11.5 | 5.2 | 8.9 | 3 | 8.5 | 17.3 |
